An excerpt weighted towards active compounds, which were near 2.6% of everything screened.
XiGFP reactiv: X-chromosome reactivation activator | activation, % at 7.58 µM | AID 743238 | XiGFP mouse fibroblasts, % GFP-positive cells imaging, 3 d; cells co-treated with 5-aza-dC sensitizer; scaled so ellipticine positive control = 100% | hit rate 0.055% among 360,000;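 active means mean normalized replicate activation at least 10% and every replicate at or above 10%; inconclusive means only one of the two criteria met; inactive means mean below 10% and not all replicates reach 10%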;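 further: 0% = median of on-plate neutral control wells and 100% = ellipticine 6 µM median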
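Material: SV40-immortalized XiGFP fibroblast cells, line 68-5-11 | Buffer or medium: DMEM containing 5-aza-dC | Dosing: One concentration, pinned | Times: 3 d treatment, 15 min room-temperature fixation | Controls: Ellipticine 6 µM positive control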
SR-BI DiI-HDL act: SR-BI HDL lipid transfer activation; activation, % at 12.5 µM; hit rate 0.096% among 320,000; CHO ldlA[mSR-BI] cells, DiI-HDL uptake fluorescence, 3 h; 100 = double the neutral-control signal;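 active means mean replicate activation of at least 60% and every replicate at or above 60%; inconclusive means mean or all-replicate condition met, but not both; inactive means mean below 60% and not all replicates reaching 60%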;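 further: 0% = median plate neutral-control signal and 100% = twice that signal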
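Test system: SR-BI-overexpressing, LDLR-lacking CHO cells. Measured by: DiI fluorescence, bottom read. Medium: Ham's F12 with 0.5% BSA, HEPES 25 mM, pH 7.4. Timing: 3 h uptake period with compound, 37 °C.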
rRNA inh HTS: selective bacterial rRNA inhibition in E. coli | GFP signal change (wild-type ribosome), % (test concentration not listed) | hit rate 1.6% among 350,000 | E. coli WT GFP vs humanized-ribosome RFP mutants, fluorescence, 24 h; active compounds read low; DMSO median 0, no signal -100;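 active means significant combined selectivity score with lowered wild-type GFP, culture density cut under 30%, mutant RFP and density less affected; inactive means any of these conditions unmet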
dFosB act: mouse delta FosB homodimer activation. P13346. purified delta FosB, TAMRA-CDK5 oligo fluorescence polarization; percent of positive-control signal above neutral wells. activation, % at 25 µM. hit rate 0.99% among 340,000. AID 493131;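 active means mean activation above about 17%, with every replicate also reaching it, limit read from the data, passing the limit was not always enough; inconclusive means only one of the two conditions met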
Target sequence (P13346 whole entry, looked up): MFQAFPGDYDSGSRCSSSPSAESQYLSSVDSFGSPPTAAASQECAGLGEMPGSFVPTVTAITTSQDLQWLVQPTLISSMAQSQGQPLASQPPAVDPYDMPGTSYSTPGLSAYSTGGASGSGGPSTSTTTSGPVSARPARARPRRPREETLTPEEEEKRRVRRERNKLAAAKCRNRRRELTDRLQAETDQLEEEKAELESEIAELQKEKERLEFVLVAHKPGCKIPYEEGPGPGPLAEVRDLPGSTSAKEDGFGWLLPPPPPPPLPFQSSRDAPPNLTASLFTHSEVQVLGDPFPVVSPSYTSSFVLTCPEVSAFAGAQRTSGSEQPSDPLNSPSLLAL
PvdQ inh: P. aeruginosa PvdQ acylase inhibition | inhibition, % at 10 µM | hit rate 0.063% among 340,000 | purified PvdQ acylase, fluorescence plate reader; in the data active means inhibition above about 30%, passing the limit was not always enough; inconclusive means no clear call, values can overlap the other calls;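 further: 0% = vehicle neutral wells and 100% = reference inhibitor wells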
SR-BI HDL uptake: mouse SR-BI HDL lipid transfer inhibition | hit rate 0.96% among 320,000 | ldlA[mSR-BI] CHO cells, DiI-HDL uptake fluorescence, 3 h | inhibition, % at 12.5 µM;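 active means mean replicate inhibition of at least 70% and a set share of replicates each scoring 70 or more; inconclusive means meets just one of the two criteria; inactive means fails both criteria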;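 further: 0% = median of neutral control wells and 100% = median of positive control wells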
AID977621: wild-type E. coli growth inhibition versus H69 humanized strain – H69 mutant RFP, wild-type GFP, cherry-pick, dose response. shares compounds with rRNA inh HTS. activity change, negative = inhibition at 50 µM. fluorescence, 24 h. AID 977621. 1,900 tested, under 10 active;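 active means Wild-type ribosome reporter drop at least double the humanized mutant ribosome reporter drop, growth loss under a set limit; inconclusive means no clear call, values can overlap the other calls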;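 further: wild-type GFP and H69 mutant RFP strains grown together 50/50 in each well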
AID977628: growth of wild-type and h24-humanized E. coli strains – h24 mutant RFP vs wild-type GFP, cherry-pick, dose response. shares compounds with rRNA inh HTS. 1,900 tested, under 10 active. activity change, negative = inhibition at 50 µM. AID 977628. E. coli WT GFP strain growth, fluorescence, 24 h;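 active means compound lowering the normal-ribosome reporter at least twice as much as the humanized-ribosome reporter, growth loss under a set limit; inconclusive means no clear call, values can overlap the other calls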;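 further: wild-type GFP and h24 humanized RFP strains co-cultured 1 to 1 per well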
* hit, by the source's call; ? = inconclusive; nt = no result shown; ! = repeats disagree.

SMILES | XiGFP reactiv | SR-BI DiI-HDL act | rRNA inh HTS | dFosB act | PvdQ inh | SR-BI HDL uptake | AID977621 | AID977628
CC(C)(C)c1ccc(C(CC(=O)O)NC(=O)Cc2ccc(Cl)cc2)cc1 (stereo not given) | 0 | 4 | -24* | -2 | -4 | -4 | -15 | ?
O=C(c1ccccc1)N(C(=O)c1ccccc1)c1ccccc1 | 0 | nt | 8 | nt | nt | nt | nt | nt
Cc1nn(-c2ccccc2)c(N2CCCC2)c1/C=N/NC(=S)Nc1ccccc1C(F)(F)F | 0 | -57 | 0 | -4 | -7 | 57 | nt | nt
CCOc1cccc(-c2cc(-c3n[nH]c(=S)n3CC)c3ccccc3n2)c1 | nt | -14 | -37* | -4 | 8 | 14 | -17 | ?
Cc1ccnc(NS(=O)(=O)c2ccc(NC(=O)c3ccc4c(c3)OCCO4)cc2)n1 | 0 | -6 | -23* | 1 | 11 | 6 | -11 | -12
COc1ccc(Cl)cc1NC(=O)C1Cc2ccccc2CN1S(C)(=O)=O (stereo not given) | 0 | -16 | -20* | -11 | 10 | 16 | nt | -19
O=C(c1ccccc1)c1ccc2nc(-c3ccc(NC(=O)c4ccccc4Br)cc3)[nH]c2c1 | nt | -41 | -17* | 1 | -7 | 41 | nt | -13
O=c1c2ccccc2nc(-c2ccccc2)n1O | 0 | 13 | -14 | -3 | -18 | -13 | nt | nt
Cc1cccc(SCC(=O)Nc2ccccc2[N+](=O)[O-])c1 | 0 | -10 | -26* | -8 | -13 | 10 | -4.3 | -15
C[C@H](CO)N1C[C@H](C)[C@@H](CN(C)C)OCCCC[C@H](C)Oc2ccc(NC(=O)Nc3cccc4ccccc34)cc2C1=O | 0 | nt | 1 | nt | nt | nt | 4 | ?
CC(=O)c1ccc(OCC(=O)Nc2ccc3c(c2)CCC3)cc1 | 0 | 5 | -26* | -9 | -10 | -5 | -5.5 | -5.3
C/C(=N\NC(=O)c1cc(-c2ccc(Br)s2)[nH]n1)c1ccncc1 | 0 | -4 | -18 | -12 | 5 | 4 | nt | nt
O=C(Cc1cccc(NC(=O)C2CCN(C(=O)C3CCCCC3)CC2)c1)Nc1cccc(C(=O)N2CCCC2)c1 | 0 | -31 | -22* | 2 | -7 | 31 | -19 | nt
COC(=O)c1cn(C(=O)c2ccc(OC)cc2)c2ccccc12 | 0 | -63 | -26* | -7 | -5 | 63 | 2.4 | -9.2
Cc1ccc(-c2csc(NC(=O)C[n+]3cc(-c4ccccc4)n4c3CCC4)n2)cc1 | 0 | nt | -55 | nt | nt | nt | nt | nt
O=C(C[C@H]1C[C@H]2c3cc(NC(=O)Nc4ccccc4)ccc3O[C@H]2[C@H](CO)O1)NCc1cccc(F)c1 | 0 | nt | 0 | nt | nt | nt | nt | nt
COc1ccc2c(CC(=O)NCc3ccc4c(c3)OCO4)coc2c1 | nt | -7 | -25* | -3 | 7 | 7 | 2.3 | ?
Cc1ccc(-n2c(SCC(N)=O)nnc2-c2cnccn2)cc1 | 0 | nt | -25* | nt | nt | nt | -2.2 | ?
CCn1nc(C)cc1C(=O)N1CCCC(C(=O)c2ccc3ccccc3c2)C1 (stereo not given) | 0 | nt | -20* | -10 | 3 | nt | -4.3 | nt
O=C(Nc1ccc2snnc2c1)N1CCOCC1 | nt | 6 | nt | -3 | -7 | -6 | nt | nt
CN(C)CCCn1c(=O)n(Cc2ccco2)c(=O)c2c3c(sc21)CCCCC3 | 0 | 24 | -26* | -7 | -10 | -24 | -20 | ?
CCOC(=O)CSc1nc(=O)n2ccccc2n1 | 0 | 16 | 12 | -2 | 13 | -16 | nt | nt
CCc1cccc(NC(=O)CN(C)S(=O)(=O)c2cccc3cccnc23)c1 | 0 | -24 | -20* | -5 | 5 | 24 | -7.7 | -8.1
CCN(CC)c1nc(Oc2ccc(C(=O)OC)cc2)nc(N2CCOCC2)n1 | nt | nt | -16* | -14 | -12 | nt | -7.2 | -16
O=C(N[C@H](C(=O)N1CCC[C@H]1C(=O)NC1CCCC1)c1ccccc1)c1ccc(Cl)cc1Cl | 0 | nt | 3 | nt | nt | nt | nt | nt
SMILES | XiGFP reactiv | SR-BI DiI-HDL act | rRNA inh HTS | dFosB act | PvdQ inh | SR-BI HDL uptake | AID977621 | AID977628
CC(C)(C)[S@](=O)N1Cc2cc(C(=O)N3CCOCC3)nc(-c3cccc(-c4ccccc4F)c3)c2[C@@H]1CCO | 0 | nt | -4 | nt | nt | nt | nt | nt
Cc1cc(NC(=S)N(CCN2CCCCC2)Cc2ccco2)ccc1Cl | 0 | -7 | -23 | -9 | -12 | 7 | nt | nt
CC1CCc2sc3ncn4nc(C(=O)NCc5ccco5)nc4c3c2C1 (stereo not given) | nt | -27 | nt | -3 | -6 | 27 | nt | nt
COC(=O)C1=C(O)/C(=C\c2cc(C)n(-c3ccccc3C)c2C)N=C1C | nt | 6 | 10 | -5 | 6 | -6 | nt | nt
CCn1c(COc2ccc(=O)n(-c3ccccc3)n2)nnc1SCC(=O)OC | 0 | -7 | -13 | -1 | 4 | 7 | nt | nt
COc1ccccc1NS(=O)(=O)c1cccc(C(=O)NN)c1 | nt | 39 | nt | 1 | 6 | -39 | nt | nt
O=C(COC(=O)CCC(=O)c1ccc(F)cc1)Nc1cccc(S(=O)(=O)N2CCCC2)c1 | 0 | nt | -21* | -15 | -3 | nt | -21 | -11
CCC1(C)Cc2ccccc2-c2nc(SC)[nH]c(=O)c21 (stereo not given) | 0 | -10 | 1 | -8 | -4 | 10 | nt | nt
COC(=O)/C=C1/S/C(=N/NC(=O)c2ccccc2)NC1=O | nt | 17 | nt | -2 | 5 | -17 | nt | nt
CN(c1ccc(Cl)cc1)c1cc(=O)n(C)c2ccccc12 | nt | -12 | nt | -10 | 2 | 12 | nt | nt
COc1ccc(/C=N/Nc2nc(N3CCCC3)nc(N3CCCC3)n2)cc1 | 0 | -10 | 14 | -2 | -10 | 10 | nt | nt
O=C(NCCc1ccc(Cl)cc1)c1ccc2nc[nH]c2c1 | 0 | 4 | -32* | -8 | -4 | -4 | nt | ?
CCCCC(=O)N(Cc1ccc2c(c1)OCO2)Cc1nc2ccccc2c(=O)[nH]1 | 0 | 3 | -23* | -12 | 1 | -3 | nt | -3.8
Cc1cc(NC(=O)COC(=O)c2ccccc2NCCO)no1 | 0 | ? | -4 | -4 | -35 | -132 | nt | nt
Cc1nc(SCC(=O)Nc2ccc3c(c2)OCCO3)nc(C)c1C | 0 | 5 | -18* | -12 | 6 | -5 | -16 | nt
CCN(C(=O)COC(=O)c1cn(-c2ccccc2)nc1-c1ccccc1)C1CCS(=O)(=O)C1 (stereo not given) | 0 | -7 | -39* | -15 | -9 | 7 | -24 | -12
O=C(Cn1c(=O)c2cccn2c2ccccc21)Nc1cc(F)ccc1F | 0 | -12 | -12 | 14 | -15 | 12 | nt | nt

Screening data deposited in PubChem BioAssay by Broad Institute.
